Values after ≈ are worked out from the molar mass of the structure shown. Non-standard residues stand in square brackets, D forms with d. Residues, ends and D or L forms follow the SMILES beside them. hArg = N=C(N)NCCCC[C@H](N)C(=O)O

This note sets out measurements from PMC12216437 (Scientific Reports, 2025).

Series [1] deals with E. coli ATCC 8739. Briefly: Resistance development assay. The format is cell-based. The following applies: for fold increase in MIC: E. coli ATCC 8739, sub-MIC exposure; for MIC: Escherichia coli, ATCC8739.
In series [2] the test system is E. coli ATCC 8739. Briefly: Thermal and trypsin sensitivity. The format is cell-based. The note with it: for MIC, 80 °C: E. coli ATCC 8739, peptide heated at 80 °C for 10 min, no trypsin; for MBC, Control / MIC, Control: E. coli ATCC 8739, untreated peptide.
Another series in a line: LPS-binding assay. The note with it: BC displacement, peptide 0.5-32 μM. The method in brief: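 BODIPY-TR cadaverine displacement: LPS (25 µg/mL) preincubated with BC dye (2.5 µg/mL) for 4 h at room temperature. Peptides, with melittin as positive control, prepared at 0.5–32 µM in Tris–HCl pH 7.4 and combined with LPS–BC mixture for 1 h at 37 °C. Fluorescence read at ex 590/em 645 nm; triplicates, independent experiments.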

Series [3] deals with E. coli ATCC 8739. Briefly: Cytoplasmic membrane depolarization assay. The following applies: E. coli ATCC 8739, membrane depolarisation. The format is cell-based. A digest of the protocol:
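E. coli ATCC 8739 washed twice and resuspended to OD600 0.05 in 5 mM HEPES (pH 7.4) with 20 mM glucose and 100 mM KCl. Cells incubated 1 h in the dark with Disc3(5) solution (20 µM). Baseline read every 1 min for 5 min ([…]/em 645 nm). Peptide at various concentrations or melittin control then added; read every 1 min for 15 min.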

The test system of series [4] is E. coli ATCC 8739. As to the kind of experiment: Salts and serum sensitivity. The format is cell-based. The note with it: for MIC, NH4+: E. coli ATCC 8739, 6 μM NH4Cl; for MIC, Zn2+: E. coli ATCC 8739, 8 mM ZnCl2; for MBC, Serum 10% / MIC, Serum 10%: E. coli ATCC 8739, 10% FBS.
The subject of series [5] is Wax Moth Larvae (Galleria mellonella). Briefly: In vivo toxicity in larvae. The following applies: uninfected larvae, 4 × MIC of peptide 7, five-day observation. A digest of the protocol: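 Uninfected Galleria mellonella larvae (250 ± 20 mg), ten per group, given test compound at 4 × MIC; PBS as vehicle-only group. Kept at 24 °C and survival scored every 24 h for five days.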

Where [6] appears, read: E. coli ATCC 8739, 2.5 mM CaCl2.

As for `CO/N=C(\C(=O)N[C@@H]1C(=O)N2C(C(=O)O)=C(COC(C)=O)CS[C@H]12)c1csc(N)n1` [Cefotaxime], the “fold increase in MIC” value in the series with E. coli ATCC 8739 [1] (twenty passages (twenty days)) turned out to be 32 fold. Besides, the MIC (in general, the lowest concentration found to suppress growth) with E. coli ATCC 8739 [1] was found to be 1 µM (≈ 0.455 µg/mL).

Take `CNC(C)C1CCC(N)C(OC2C(N)CC(N)C(OC3OCC(C)(O)C(NC)C3O)C2O)O1` (stereo not drawn) [Gentamicin]: the “fold increase in MIC” value in the series on E. coli ATCC 8739 [1] (twenty passages (twenty days)) is on record as 32 fold. For the same compound, in the series with E. coli ATCC 8739 [1], the MIC worked out at 2 µM (≈ 0.955 µg/mL).

Consider `CC[C@H](C)[C@H](NC(=O)CN)C(=O)NCC(=O)N[C@@H](C)C(=O)N[C@H](C(=O)N[C@@H](CC(C)C)C(=O)N[C@@H](CCCCN)C(=O)N[C@H](C(=O)N[C@@H](CC(C)C)C(=O)N[C@H](C(=O)N[C@H](C(=O)NCC(=O)N[C@@H](CC(C)C)C(=O)N1CCC[C@H]1C(=O)N[C@@H](C)C(=O)N[C@@H](CC(C)C)C(=O)N[C@H](C(=O)N[C@@H](CO)C(=O)N[C@@H](Cc1c[nH]c2ccccc12)C(=O)N[C@H](C(=O)N[C@@H](CCCCN)C(=O)N[C@@H](CCCNC(=N)N)C(=O)N[C@@H](CCCCN)C(=O)N[C@@H](CCCNC(=N)N)C(=O)N[C@@H](CCC(N)=O)C(=O)N[C@@H](CCC(N)=O)C(N)=O)[C@@H](C)CC)[C@@H](C)CC)[C@@H](C)O)[C@@H](C)O)C(C)C)C(C)C` [Melittin], for which the “fold increase of MIC and MBC values” in the series on E. coli ATCC 8739 [2] (E. coli ATCC 8739, 0.25 mg/mL trypsin) is on record as 32 fold. Besides, in the series with E. coli ATCC 8739 [2], the MIC, 80 °C is 2 µM (≈ 5.69 µg/mL); the MBC, Control stood at 2 µM (≈ 5.69 µg/mL); the MIC, Control turned out to be 2 µM (≈ 5.69 µg/mL). For the same compound, the “concentration at which LPS-binding affinity peaked” value in the series “LPS-binding assay” was 16 µM. In the series on E. coli ATCC 8739 [3], the “concentration at maximum Disc3(5) fluorescence” value is 2 µM and the “incubation time to maximum Disc3(5) fluorescence” value is recorded as 3 min.

Consider `CCn1cc(C(=O)O)c(=O)c2cc(F)c(N3CCNCC3)cc21` [Norfloxacin], for which the “fold increase in MIC” value with E. coli ATCC 8739 [1] (twenty passages (twenty days)) was 512 fold. The compound also came in with an MIC in the series on E. coli ATCC 8739 [1] of 0.25 µM (≈ 0.0798 µg/mL).

Regarding `C[C@H](NC(=O)[C@H](Cc1c[nH]c2ccccc12)NC(=O)CNC(=O)[C@H](CCCNC(=N)N)NC(=O)[C@H](Cc1c[nH]c2ccccc12)NC(=O)[C@H](Cc1c[nH]c2ccccc12)NC(=O)[C@H](CO)NC(=O)[C@H](CO)NC(=O)[C@H](Cc1c[nH]c2ccccc12)NC(=O)CN)C(=O)N[C@@H](CCCCN)C(=O)N[C@@H](Cc1c[nH]c2ccccc12)C(=O)N[C@@H](C)C(=O)N[C@@H](CO)C(=O)N[C@@H](CCCCN)C(=O)NCC(=O)N[C@@H](Cc1c[nH]c2ccccc12)C(=O)NCC(=O)N[C@@H](CCCCN)C(N)=O` [Peptide 6, [Trp^2,5,6,9,12,17]-des-(Asp20-Cys37)-E2P] (H-GWSSWWRGWAKWASKGWGK-NH2), in the series on E. coli ATCC 8739 [4], the MIC, NH4+ amounted to 4 µM; the MIC, Zn2+ stood at 4 µM; the MBC, Serum 10% is 4 µM; the MIC, Serum 10% is 4 µM. Further, in the series on E. coli ATCC 8739 [4] (E. coli ATCC 8739, 1 mM MgCl2), the MBC, Mg2+ amounted to 32 µM and the MIC, Mg2+ turned out to be 32 µM. In the series with E. coli ATCC 8739 [4] (E. coli ATCC 8739, 20% FBS), the MBC, Serum 20% was 8 µM and the MIC, Serum 20% amounted to 8 µM.

For the compound `CC[C@H](C)[C@H](NC(=O)[C@H](CO)NC(=O)[C@H](CO)NC(=O)[C@H](Cc1ccccc1)NC(=O)CN)C(=O)N[C@@H](Cc1ccccc1)C(=O)N[C@@H](CCCCNC(=N)N)C(=O)NCC(=O)N[C@H](C(=O)N[C@@H](C)C(=O)N[C@@H](CCCCNC(=N)N)C(=O)N[C@@H](Cc1ccccc1)C(=O)N[C@@H](C)C(=O)N[C@@H](CO)C(=O)N[C@@H](CCCCNC(=N)N)C(=O)NCC(=O)N[C@@H](CC(C)C)C(=O)NCC(=O)N[C@@H](CCCCNC(=N)N)C(N)=O)C(C)C` [Peptide 7, [hArg^7,11,15,19]-des-(Asp20-Cys37)-E2P] (H-GFSSIF[hArg]GVA[hArg]FAS[hArg]GLG[hArg]-NH2), the “MIC, Fe3+” value in the series on E. coli ATCC 8739 [4] (E. coli ATCC 8739, 4 μM FeCl3) came to 2 µM. In the series on E. coli ATCC 8739 [4], the MIC, NH4+ was determined as 2 µM; the MIC, Zn2+ came to 4 µM; the MBC, Serum 10% is 4 µM; the MIC, Serum 10% was determined as 4 µM. In addition, the MIC, K+ in the series on E. coli ATCC 8739 [4] (E. coli ATCC 8739, 0.5 mM KCl) was 2 µM. For the same compound, the MIC, Mg2+ with E. coli ATCC 8739 [4] (E. coli ATCC 8739, 1 mM MgCl2) is 8 µM. In the series on E. coli ATCC 8739 [4] (setting [6]), the MBC, Ca2+ was determined as 64 µM and the MIC, Ca2+ was determined as 64 µM. In the series with E. coli ATCC 8739 [2], this compound displayed an MIC, 80 °C of 2 µM (≈ 4.19 µg/mL); an MBC, Control of 2 µM (≈ 4.19 µg/mL); an MIC, Control of 2 µM (≈ 4.19 µg/mL). The “effect on survival of larvae (toxicity)” value in series [5] is “did not affect the survival of the larvae”.

As for `CO[C@H]1/C=C/O[C@@]2(C)Oc3c(C)c(O)c4c(O)c(c(/C=N/N5CCN(C)CC5)c(O)c4c3C2=O)NC(=O)/C(C)=C\C=C\[C@H](C)[C@H](O)[C@@H](C)[C@@H](O)[C@@H](C)[C@H](OC(C)=O)[C@@H]1C` [Rifampicin], in the series on E. coli ATCC 8739 [1] (within five passages), the “fold increase in MIC” value was determined as 512 fold. The compound further displayed a minimum inhibitory concentration (MIC) against E. coli ATCC 8739 [1] of 8 µM (≈ 6.58 µg/mL).
